# Reference: ChEMBL document CHEMBL1156310, “Stepwise synthesis of oligonucleotide-peptide conjugates containing guanidinium and lipophilic groups in their 3'-termini” (Bioorg Med Chem Lett, 2010)
# Tests used:
# SH-SY5Y [1] = experiment: Antisense activity in human SH-SY5Y cells assessed as inhibition of luciferase gene expression at 60 nM after 22 hrs by luminometry in the presence of lipofectamine 2000; type: functional
# In short: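 SH-SY5Y cells cotransfected via Lipofectamine 2000 with Renilla (target) and firefly (internal control) luciferase plasmids plus phosphorothioate ASO derivatives at 60 nM, targeting Renilla mRNA site 21-38; scrambled sequences as controls. Read-out: Renilla luciferase inhibition normalized to firefly.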
# SH-SY5Y [2] = experiment: Cellular uptake in human SH-SY5Y cells at 300 nM after 22 hrs by dual leucifearse reporter assay; type: ADME, cell-based; conditions: 0.3 µM
# In short: (§1)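 Dual-luciferase plasmids (Renilla target, firefly internal control) transfected into SH-SY5Y; after 3 h, medium replaced with fresh medium containing ASO-peptide conjugates (150, 200, 300 nM) without Lipofectamine 2000. Luciferase activities measured 22 h after transfection; knockdown expressed as inhibition of Renilla expression. Phosphorothioate ASO targets Renilla mRNA 21-38 site.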
# SH-SY5Y [3] = experiment: Antisense activity in human SH-SY5Y cells assessed as inhibition of luciferase gene expression at 300 nM after 22 hrs by luminometry; type: functional; parameters: scale not given: the % may be the effect or the level left; in short: as §1
Drug uptake (SH-SY5Y [2]) [%],SMILES,inhibition at 0.06 µM (SH-SY5Y [1]) [%],Activity (SH-SY5Y [3]) [%]
28,Cc1cn([C@H]2C[C@H](OP(O)(=S)OC[C@H]3O[C@@H](n4cc(C)c(=O)[nH]c4=O)C[C@@H]3OP(O)(=S)OC[C@H]3O[C@@H](n4cnc5c(=O)[nH]c(N)nc54)[C@H](O)[C@@H]3OP(O)(=S)OC[C@H]3O[C@@H](n4cc(C)c(=O)[nH]c4=O)C[C@@H]3OP(O)(=S)OC[C@H]3O[C@@H](n4cc(C)c(=O)[nH]c4=O)C[C@@H]3OP(O)(=S)OC[C@H]3O[C@@H](n4cc(C)c(=O)[nH]c4=O)C[C@@H]3OP(O)(=S)OC[C@H]3O[C@@H](n4ccc(N)nc4=O)[C@H](O)[C@@H]3OP(O)(=S)OC[C@H]3O[C@@H](n4ccc(N)nc4=O)[C@H](O)[C@@H]3OP(O)(=S)OC[C@H]3O[C@@H](n4cc(C)c(=O)[nH]c4=O)C[C@@H]3OP(O)(=S)OC[C@H]3O[C@@H](n4cc(C)c(=O)[nH]c4=O)C[C@@H]3OP(O)(=S)OC[C@H]3O[C@@H](n4cc(C)c(=O)[nH]c4=O)C[C@@H]3OP(O)(=S)OC[C@H]3O[C@@H](n4cnc5c(=O)[nH]c(N)nc54)[C@H](O)[C@@H]3OP(O)(=S)OC[C@H]3O[C@@H](n4ccc(N)nc4=O)[C@H](O)[C@@H]3O)[C@@H](COP(O)(=S)O[C@H]3[C@@H](O)[C@H](n4ccc(N)nc4=O)O[C@@H]3COP(O)(=S)O[C@H]3C[C@H](n4cc(C)c(=O)[nH]c4=O)O[C@@H]3COP(O)(=S)O[C@H]3[C@@H](O)[C@H](n4cnc5c(=O)[nH]c(N)nc54)O[C@@H]3COP(O)(=S)O[C@H]3[C@@H](O)[C@H](n4cnc5c(=O)[nH]c(N)nc54)O[C@@H]3COP(O)(=S)O[C@H]3[C@@H](O)[C@H](n4cnc5c(N)ncnc54)O[C@@H]3COP(O)(=S)OCCCC(=O)N[C@H](CCCCNC(=N)N)C(=O)N[C@@H](CCCCNC(N)N)C(=O)N[C@H](CCCCNC(=N)N)C(=O)N[C@@H](CCCCNC(=N)N)C(=O)N[C@H](CCCCNC(=N)N)C(=O)N[C@@H](CCCCNC(=N)N)C(=O)N[C@H](CCCCNC(=N)N)C(=O)N[C@@H](CCCCNC(=N)N)C(=O)NCCCCCCO)O2)c(=O)[nH]c1=O (some centres undefined),66,28
18,Cc1cn([C@H]2C[C@H](OP(O)(=S)OC[C@H]3O[C@@H](n4cc(C)c(=O)[nH]c4=O)C[C@@H]3OP(O)(=S)OC[C@H]3O[C@@H](n4cnc5c(=O)[nH]c(N)nc54)[C@H](O)[C@@H]3OP(O)(=S)OC[C@H]3O[C@@H](n4cc(C)c(=O)[nH]c4=O)C[C@@H]3OP(O)(=S)OC[C@H]3O[C@@H](n4cc(C)c(=O)[nH]c4=O)C[C@@H]3OP(O)(=S)OC[C@H]3O[C@@H](n4cc(C)c(=O)[nH]c4=O)C[C@@H]3OP(O)(=S)OC[C@H]3O[C@@H](n4ccc(N)nc4=O)[C@H](O)[C@@H]3OP(O)(=S)OC[C@H]3O[C@@H](n4ccc(N)nc4=O)[C@H](O)[C@@H]3OP(O)(=S)OC[C@H]3O[C@@H](n4cc(C)c(=O)[nH]c4=O)C[C@@H]3OP(O)(=S)OC[C@H]3O[C@@H](n4cc(C)c(=O)[nH]c4=O)C[C@@H]3OP(O)(=S)OC[C@H]3O[C@@H](n4cc(C)c(=O)[nH]c4=O)C[C@@H]3OP(O)(=S)OC[C@H]3O[C@@H](n4cnc5c(=O)[nH]c(N)nc54)[C@H](O)[C@@H]3OP(O)(=S)OC[C@H]3O[C@@H](n4ccc(N)nc4=O)[C@H](O)[C@@H]3O)[C@@H](COP(O)(=S)O[C@H]3[C@@H](O)[C@H](n4ccc(N)nc4=O)O[C@@H]3COP(O)(=S)O[C@H]3C[C@H](n4cc(C)c(=O)[nH]c4=O)O[C@@H]3COP(O)(=S)O[C@H]3[C@@H](O)[C@H](n4cnc5c(=O)[nH]c(N)nc54)O[C@@H]3COP(O)(=S)O[C@H]3[C@@H](O)[C@H](n4cnc5c(=O)[nH]c(N)nc54)O[C@@H]3COP(O)(=S)O[C@H]3[C@@H](O)[C@H](n4cnc5c(N)ncnc54)O[C@@H]3COP(O)(=S)OCCCC(=O)N[C@H](CCCCNC(=N)N)C(=O)N[C@@H](CCCCNC(=N)N)C(=O)NCCCCCCO)O2)c(=O)[nH]c1=O (some centres undefined),64,
21,Cc1cn([C@H]2C[C@H](OP(O)(=S)OC[C@H]3O[C@@H](n4cc(C)c(=O)[nH]c4=O)C[C@@H]3OP(O)(=S)OC[C@H]3O[C@@H](n4cnc5c(=O)[nH]c(N)nc54)[C@H](O)[C@@H]3OP(O)(=S)OC[C@H]3O[C@@H](n4cc(C)c(=O)[nH]c4=O)C[C@@H]3OP(O)(=S)OC[C@H]3O[C@@H](n4cc(C)c(=O)[nH]c4=O)C[C@@H]3OP(O)(=S)OC[C@H]3O[C@@H](n4cc(C)c(=O)[nH]c4=O)C[C@@H]3OP(O)(=S)OC[C@H]3O[C@@H](n4ccc(N)nc4=O)[C@H](O)[C@@H]3OP(O)(=S)OC[C@H]3O[C@@H](n4ccc(N)nc4=O)[C@H](O)[C@@H]3OP(O)(=S)OC[C@H]3O[C@@H](n4cc(C)c(=O)[nH]c4=O)C[C@@H]3OP(O)(=S)OC[C@H]3O[C@@H](n4cc(C)c(=O)[nH]c4=O)C[C@@H]3OP(O)(=S)OC[C@H]3O[C@@H](n4cc(C)c(=O)[nH]c4=O)C[C@@H]3OP(O)(=S)OC[C@H]3O[C@@H](n4cnc5c(=O)[nH]c(N)nc54)[C@H](O)[C@@H]3OP(O)(=S)OC[C@H]3O[C@@H](n4ccc(N)nc4=O)[C@H](O)[C@@H]3O)[C@@H](COP(O)(=S)O[C@H]3[C@@H](O)[C@H](n4ccc(N)nc4=O)O[C@@H]3COP(O)(=S)O[C@H]3C[C@H](n4cc(C)c(=O)[nH]c4=O)O[C@@H]3COP(O)(=S)O[C@H]3[C@@H](O)[C@H](n4cnc5c(=O)[nH]c(N)nc54)O[C@@H]3COP(O)(=S)O[C@H]3[C@@H](O)[C@H](n4cnc5c(=O)[nH]c(N)nc54)O[C@@H]3COP(O)(=S)O[C@H]3[C@@H](O)[C@H](n4cnc5c(N)ncnc54)O[C@@H]3COP(O)(=S)OCCCC(=O)N[C@H](CCCCNC(=N)N)C(=O)N[C@@H](CCCCNC(=N)N)C(=O)N[C@H](CCCCNC(=N)N)C(=O)N[C@@H](CCCCNC(=N)N)C(=O)NCCCCCCO)O2)c(=O)[nH]c1=O (some centres undefined),57,
11,Cc1cn([C@H]2C[C@H](OP(O)(=S)OC[C@H]3O[C@@H](n4cc(C)c(=O)[nH]c4=O)C[C@@H]3OP(O)(=S)OC[C@H]3O[C@@H](n4cnc5c(=O)[nH]c(N)nc54)[C@H](O)[C@@H]3OP(O)(=S)OC[C@H]3O[C@@H](n4cc(C)c(=O)[nH]c4=O)C[C@@H]3OP(O)(=S)OC[C@H]3O[C@@H](n4cc(C)c(=O)[nH]c4=O)C[C@@H]3OP(O)(=S)OC[C@H]3O[C@@H](n4cc(C)c(=O)[nH]c4=O)C[C@@H]3OP(O)(=S)OC[C@H]3O[C@@H](n4ccc(N)nc4=O)[C@H](O)[C@@H]3OP(O)(=S)OC[C@H]3O[C@@H](n4ccc(N)nc4=O)[C@H](O)[C@@H]3OP(O)(=S)OC[C@H]3O[C@@H](n4cc(C)c(=O)[nH]c4=O)C[C@@H]3OP(O)(=S)OC[C@H]3O[C@@H](n4cc(C)c(=O)[nH]c4=O)C[C@@H]3OP(O)(=S)OC[C@H]3O[C@@H](n4cc(C)c(=O)[nH]c4=O)C[C@@H]3OP(O)(=S)OC[C@H]3O[C@@H](n4cnc5c(=O)[nH]c(N)nc54)[C@H](O)[C@@H]3OP(O)(=S)OC[C@H]3O[C@@H](n4ccc(N)nc4=O)[C@H](O)[C@@H]3O)[C@@H](COP(O)(=S)O[C@H]3[C@@H](O)[C@H](n4ccc(N)nc4=O)O[C@@H]3COP(O)(=S)O[C@H]3C[C@H](n4cc(C)c(=O)[nH]c4=O)O[C@@H]3COP(O)(=S)O[C@H]3[C@@H](O)[C@H](n4cnc5c(=O)[nH]c(N)nc54)O[C@@H]3COP(O)(=S)O[C@H]3[C@@H](O)[C@H](n4cnc5c(=O)[nH]c(N)nc54)O[C@@H]3COP(O)(=S)O[C@H]3[C@@H](O)[C@H](n4cnc5c(N)ncnc54)O[C@@H]3COP(O)(=S)OCCCC(=O)N[C@H](CCCCN)C(=O)N[C@@H](CCCCN)C(=O)N[C@H](CCCCN)C(=O)N[C@@H](CCCCN)C(=O)N[C@H](CCCCN)C(=O)N[C@@H](CCCCN)C(=O)N[C@H](CCCCN)C(=O)N[C@@H](CCCCN)C(=O)NCCCCCCO)O2)c(=O)[nH]c1=O (some centres undefined),65,
